In PMC11170706 (ACS Omega, 2024):

What was measured:
[1] = system: human normal cell line HaCaT; assay: MTT cell proliferation assay, HaCaT cells; assay type: cell-based; conditions: 72 h, read-out: IC50 value (μM) HaCaT
In short: (§1)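 Human lines kept in DMEM with 10% FBS and 1% Pen-Strep at 37 °C, 5% CO2. 2 × 10^3 cells/well were seeded, grown 24 h, then exposed to test compound for 72 h (SAS and T.Tn: 0, 5, 10, 25, 50, 100 μM; HaCaT: 0, 10, 25, 50, 75, 100 μM). MTT (5 mg/mL stock) was added for 2 h, formazan dissolved in DMSO, and A570 read. Percentage proliferation was taken relative to untreated control. IC50 was read where the dose–response curve crosses 50%.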

[2] = system: OSCC cell line SAS; assay: MTT cell proliferation assay, SAS cells; assay type: cell-based, human; conditions: for IC50: Homo sapiens, 72 h, read-out: IC50 value (μM) SAS; for Selectivity index (SI) IC50 (HaCaT)/IC50 (SAS): ratio of IC50 in HaCaT to IC50 in SAS
[3] = system: SAS cells; assay: PI-based flow cytometric analysis of cell death; design: species or system human; conditions: 48 h, PI staining
In short: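 After 24 h attachment, 2 × 10^5 SAS cells per well received test compound for 48 h. Floating cells from the medium were pooled with trypsinized cells and washed three times in PBS. The unfixed cells were resuspended in PBS with PI and analysed by flow cytometry, with percentage of dead cells recorded.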

[4] = system: SAS cells; assay: Colony formation; assay type: cell-based, human; conditions: for inhibition at 10 µM: read-out: inhibition/reduction of colony formation
In short: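 SAS cells were seeded at 2 × 10^3 per well and attached for 24 h. Test compound (1–20 μM range) was given for 24 h, then replaced with fresh medium for 10 days of growth. Colonies were washed in PBS, fixed in 70% ethanol for 4 h at −20 °C, stained with 0.01% crystal violet and counted. Plating efficiency = colonies/cells plated × 100. Survival fraction = PE treated/PE control.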

[5] = system: Bcl-2, caspases, COX-2, MMP-9, survivin, VEGF, Akt/mTOR and STAT-3 in SAS cells; assay: Western blot analysis of proteins involved in OSCC; assay type: cell-based, human; conditions: 24 h, AA2 2.5, 5, 10 μM, AA3 10, 15, 20 μM
In short: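 SAS cells were seeded at 4 × 10^5 per well, attached 24 h, then treated 24 h with test compound (0–20 μM). Lysis buffer: 20 mM HEPES, 250 mM NaCl, 2 mM EDTA, 0.1% Triton X-100, 1 mM DTT, protease inhibitors. Protein was quantified by Bradford and equal amounts run on 12% SDS-PAGE, then transferred to nitrocellulose. Blocking was 5% milk, primary antibody overnight at 4 °C, HRP secondary 2 h, ECL detection. α-Tubulin served as loading control.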

[6] = system: SAS cells; assay: PI-RNase-based cell-cycle analysis; design: species or system human; conditions: 24 h, AA2 1-10 μM, AA3 5-20 μM, PI-RNase flow cytometry
In short: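 SAS cells were seeded at 2 × 10^5 per well, grown 24 h, then treated 24 h with test compound. Cells were trypsinized, PBS-washed and fixed overnight in 75% ethanol at −20 °C. They were stained with PI-RNase for 20 min in the dark and analysed by flow cytometry for the percentage of cells in each cycle phase.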

[7] = system: esophageal cancer cell line T.Tn; assay: MTT cell proliferation assay, T.Tn cells; assay type: cell-based; conditions: Homo sapiens, 72 h, read-out: IC50 value (μM) T.Tn
In short: as §1

[8] = system: SAS cells; assay: Annexin V-based flow cytometric analysis of apoptosis; assay type: cell-based, human; conditions: 48 h
In short: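 SAS cells were seeded at 2 × 10^5 per well, grown 24 h, then exposed to test compound for 48 h. Medium-borne and trypsinized cells were collected and washed three times in PBS. They were labelled with annexin V for 20 min, then PI for 10 min, and analysed by flow cytometry. Apoptosis was computed from quadrants Q2+Q4.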

[9] = system: SAS cells; assay: Wound-healing scratch assay; assay type: cell-based, human; conditions: 24 h
In short: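 SAS cells were seeded at 6 × 10^5 per well and grown to a monolayer. Cells were serum-starved in DMEM for 6 h to block proliferation, then scratched with a pipette tip and PBS-washed. Test compound was added and wounds were imaged at 0 and 24 h. Percentage wound area remaining is reported as mean ± SD, Student's t test, p < 0.05.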

SMILES	IC50 [1] [µM]	IC50 [2] [µM]	Selectivity index (SI) IC50 (HaCaT)/IC50 (SAS) [2]	inhibition at 10 µM ([4]; Homo sapiens) [%]	effect on Akt/mTOR and STAT-3 signaling pathways [5]	effect on Bcl-2 expression [5]	effect on caspase-3 and caspase-9 [5]	effect on cell-cycle progression [6]	IC50 [7] [µM]	apoptosis (percentage of apoptotic cells) ([8]; 5 μM) [%]	apoptosis (percentage of apoptotic cells) ([8]; 10 μM) [%]	wound area (initial gap) remaining ([9]; 5 μM)	wound area (initial gap) remaining ([9]; 10 μM)	also measured
O=c1[nH]cc(F)c(=O)[nH]1 [5-FU, 5-fluorouracil, reference compound]	4	3	1.3	–	–	–	–	–	–	–	–	–	–	–
CC(C)=CCc1c(-c2cc(O)c(O)cc2O)oc2c3c(cc(O)c2c1=O)OC(C)(C)C=C3 [AA2, artonin E]	72	6	12	> 90	inhibition of the Akt/mTOR and STAT-3 signaling pathways	downregulation of Bcl-2	activation of caspase-3 and caspase-9 in a dose-dependent manner	arrest of these cells in the S-phase	8	18	22	over 60%	over 75%	cell death ([3]; 10 μM): more than 80%; inhibition at 5 µM ([4]; Homo sapiens, read-out: inhibition of colony formation): > 90%; reduction of colony formation ([4]; SAS cells, 2.5 μM, 24 h treatment, 10 days culture): over 50%; apoptosis (percentage of apoptotic cells) ([8]; 2.5 μM): 8%; wound area (initial gap) remaining ([9]; 1 μM): approximately 25%; wound area (initial gap) remaining ([9]; 2.5 μM): 40%
C=C(C)[C@H]1Cc2c(oc3c4c(cc(O)c3c2=O)OC(C)(C)C=C4)-c2c(O)cc(O)c(O)c21 [AA3, artobiloxanthone]	70	11	6.4	> 80	inhibition of the Akt/mTOR and STAT-3 signaling pathways	downregulation of Bcl-2	activation of caspase-3 and caspase-9 in a dose-dependent manner	arrest of these cells in the S-phase	22	8	18	over 45%	over 60%	cell death ([3]; 20 μM): approximately 8%; apoptosis (percentage of apoptotic cells) ([8]; 15 μM): 26%; apoptosis (percentage of apoptotic cells) ([8]; 20 μM): 30%; wound area (initial gap) remaining ([9]; 15 μM): over 65%; wound area (initial gap) remaining ([9]; 20 μM): 90%
